Measurements from ChEMBL document CHEMBL4311948, “Exploring the Natural Piericidins as Anti-Renal Cell Carcinoma Agents Targeting Peroxiredoxin 1” (J Med Chem, 2019).

Experiments:
[1] = test system: OS-RC-2; test: Cytotoxicity against human OS-RC2 cells assessed as reduction in cell viability measured after 72 hrs by CCK8 assay; type: functional, cell-based; details: OS-RC-2, 72 h
Outline: (§1)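 Cells were grown in 10% FBS medium: MEM for ACHN, RPMI1640 for OS-RC-2 and 786-O, DMEM for HK-2. They were seeded at 400–800 cells/well in 384-well plates and treated with a range of compound concentrations or solvent control, with sorafenib as positive control. After 72 h, CCK-8 absorbance was read at 450 nm in triplicate, and IC50 was taken from dose-response curves.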

[2] = test system: ACHN; test: Cytotoxicity against human ACHN cells assessed as reduction in cell viability measured after 72 hrs by CCK8 assay; type: functional, cell-based; outline: as §1
[3] = test system: 786-0; test: Cytotoxicity against human 786-O cells assessed as reduction in cell viability measured after 72 hrs by CCK8 assay; type: functional, cell-based; details: 786-0, 72 h; outline: as §1
[4] = test system: HK-2; test: Cytotoxicity against human HK2 cells assessed as reduction in cell viability measured after 72 hrs by CCK8 assay; type: cell-based; details: HK-2, 72 h; outline: as §1
[5] = test system: ACHN; test: Cytotoxicity against human ACHN cells harboring shPRDX1 gene assessed as reduction in cell viability measured after 72 hrs by CCK8 assay; type: functional, cell-based
Outline: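 Transfectants were selected with puromycin (1 μg/mL), and knockdown was confirmed by immunoblot. Viability was read by CCK-8 after 72 h of compound exposure in 384-well plates at 400–800 cells/well in MEM with 10% FBS, and IC50 was taken from dose-response curves.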

[6] = Homo sapiens, ACHN, 72 h, read-out: IC50

SMILES	IC50 [1] [µM]	IC50 [2] [µM]	IC50 [3] [µM]	IC50 [4] [µM]	IC50 [5, 6] [µM]	IC50 ([5]; achn)
C/C=C(\C)[C@H](O[C@@H]1O[C@H](CO)[C@@H](O)[C@H](O)[C@H]1O)[C@H](C)/C=C(C)/C=C/C/C(C)=C/Cc1nc(OC)cc(O)c1C	14	3.8	15	–	–	–
C/C=C(\C)[C@H](O[C@@H]1O[C@H](CO)[C@@H](O)[C@H](O)[C@H]1O)[C@H](C)/C=C/C=C/C/C(C)=C/Cc1nc(OC)c(OC)c(O)c1C	2.6	0.31	0.99	–	–	–
COc1nc(C/C=C(\C)C/C(C)=C/C(C)=C/[C@@H](C)[C@@H](O)/C(C)=C/[C@@](C)(O)[C@H](C)O)c(C)c(O)c1OC	4.1	3.8	> 100	63	13	–
COc1nc(C/C=C(\C)C[C@H](O)[C@H](OC)/C(C)=C/[C@@H](C)[C@@H](O[C@@H]2O[C@H](CO)[C@@H](O)[C@H](O)[C@H]2O)/C(C)=C/CO)c(C)c(O)c1OC	> 100	60	> 100	–	–	–
C/C=C(\C)[C@H](O[C@@H]1O[C@H](CO[C@H]2O[C@H](CO)[C@H](O)[C@H](O)[C@H]2O)[C@@H](O)[C@H](O)[C@H]1O)[C@H](C)/C=C(C)/C=C/C/C(C)=C/Cc1nc(OC)c(OC)c(O)c1C	> 100	4.5	> 100	> 100	9	–
COc1nc(C/C=C(\C)C/C(C)=C/C(C)=C/[C@@H](C)[C@@H](O)[C@]2(C)O[C@H]2C)c(C)c(O)c1OC	22	> 100	> 100	> 100	> 100	–
COc1nc(C/C=C(\C)C/C=C/C(C)=C/[C@@H](C)[C@@H](O[C@@H]2O[C@H](CO)[C@@H](O)[C@H](O)[C@H]2O)[C@@]2(C)O[C@@H]2C)c(C)c(O)c1OC	30	2.8	19	–	–	–
COc1nc(C/C=C(\C)C/C(C)=C/C(C)=C/[C@@H](C)[C@@H](O)/C(C)=C/[C@](C)(O)[C@@H](C)O)c(C)c(O)c1OC	5.3	2.4	> 100	44	8.2	–
COc1nc(C/C=C(\C)C/C=C/C(C)=C/[C@@H](C)[C@@H](O[C@@H]2O[C@H](CO[C@H]3O[C@H](CO)[C@H](O)[C@H](O)[C@H]3O)[C@@H](O)[C@H](O)[C@H]2O)/C(C)=C/CO)c(C)c(O)c1OC	> 100	> 100	> 100	> 100	–	–
C/C=C(\C)C(=O)[C@H](C)/C=C(C)/C=C/C/C(C)=C/Cc1nc(OC)c(OC)c(O)c1C	22	> 100	> 100	–	> 100	–
C/C=C(\C)[C@H](O[C@@H]1O[C@H](CO[C@H]2O[C@H](CO)[C@@H](O)[C@H](O)[C@H]2O)[C@@H](O)[C@H](O)[C@H]1O)[C@H](C)/C=C(C)/C=C/C/C(C)=C/Cc1nc(OC)c(OC)c(O)c1C	> 100	21	> 100	> 100	–	–
COc1nc(C/C=C(\C)C/C=C/C=C/[C@@H](C)[C@@H](O[C@@H]2O[C@H](CO)[C@@H](O)[C@H](O)[C@H]2O)/C(C)=C/CO)c(C)c(O)c1OC	79	2.5	28	–	–	–
C/C=C/[C@H](O)[C@H](C)/C=C(C)/C=C/C/C(C)=C/Cc1nc(OC)c(OC)c(O)c1C	11	4.1	> 100	–	11	–
C/C=C(\C)[C@H](O)[C@H](C)/C=C(C)/C=C(\C)C/C(C)=C/Cc1nc(OC)c(OC)c(O)c1C	17	14	50	45	68	–
COc1nc(C/C=C(\C)C/C=C/C(C)=C/[C@@H](C)[C@@H](O[C@@H]2O[C@H](CO[C@H]3O[C@H](CO)[C@@H](O)[C@H](O)[C@H]3O)[C@@H](O)[C@H](O)[C@H]2O)/C(C)=C/CO)c(C)c(O)c1OC	> 100	23	> 100	> 100	58	–
C/C=C(\C)[C@H](O[C@@H]1O[C@H](CO)[C@@H](O)[C@H](O)[C@H]1O)[C@H](C)/C=C(C)/C=C/C/C(C)=C/Cc1nc(OC)c(OC)c(O[C@@H]2O[C@H](CO)[C@@H](O)[C@H](O)[C@H]2O)c1C	> 100	28	> 100	1.1	–	–
COc1nc(C/C=C(\C)C/C=C/C(C)=C/[C@@H](C)[C@@H](O[C@@H]2O[C@H](CO)[C@@H](O)[C@H](O)[C@H]2O)/C(C)=C/CO)c(C)c(O)c1OC	> 100	7.21	> 100	> 100	–	Not Active
C/C=C(\C)[C@H](O[C@@H]1O[C@H](CO)[C@@H](O)[C@H](O)[C@H]1O)[C@H](C)/C=C(\C)[C@@H](OC)[C@@H](O)C/C(C)=C/Cc1nc(OC)c(OC)c(O)c1C	> 100	2.4	> 100	–	–	–
